Measurements collected from several papers.
Target: Fibroblast growth factor receptor 4 (FGFR4, Homo sapiens, UniProt P22455)

Structure (SMILES)	observed	method	tested at	remaining binding [%]
O=C(Nc1ccc(Oc2ccc(F)cc2)cc1)N1CCc2ncccc2[C@H]1c1ccc(F)cc1	cell-free assay	competition with immobilised ligand	1 µM	95
Nc1ncc2c(n1)-c1c([nH]c3ccc(C#CC4CC4)cc13)CCCC2	binding	competition with immobilised ligand	1 µM	98
O=C(c1ccc(Nc2ncc(Cl)c(-c3cc4ccccc4s3)n2)cc1)N1CCC(N2CCCC2)CC1	binding	competition with immobilised ligand	1 µM	77
CN([C@@H]1CCc2c(CC(=O)O)c3cc(S(C)(=O)=O)ccc3n2C1)S(=O)(=O)c1ccc(F)cc1	cell-free assay	competition with immobilised ligand	1 µM	99
C=CC(=O)N1CCC(C(=O)NCC(=O)N2CCN(c3nc(-c4cnc(N)nc4C(F)F)nc(N4CCOCC4)n3)CC2)CC1	binding	competition with immobilised ligand	1 µM	100
CS(=O)(=O)NCC[C@H](NC(=O)c1cncc2c1cnn2-c1ccc(F)cc1)c1ccnc(S(C)(=O)=O)c1	cell-free assay	competition with immobilised ligand	1 µM	100
CN(C)c1ncc(F)c(-c2cnn3ncccc23)n1	binding		1 µM	100
Cc1cnc(Nc2ccc(C(=O)N3CCC(N4CCCC4)CC3)cc2)nc1-c1cc2ccccc2s1	binding	competition with immobilised ligand	1 µM	76
C[C@H]1CCN(c2nccc(-c3cnn4ncccc34)n2)C1	binding		1 µM	76
CNC(=O)[C@@H]1CC[C@@H](n2c(-c3ccc4cnccc4c3)nc3ccc(C(=O)NCc4cccc(C(N)=O)c4)cc32)C1	binding	competition with immobilised ligand	1 µM	100
N#CC1(c2ccccn2)CCN(Cc2cc(C(=O)N3CCCC3)c(=O)n3ccccc23)CC1	cell-free assay	competition with immobilised ligand	1 µM	90
N[C@@H]1CCN(c2nccc(-c3cnn4ncccc34)n2)C1	binding		1 µM	96
FC(F)(F)Oc1cccc(-c2cnc3ccc(-c4ccncc4)nn23)c1	cell-free assay	competition with immobilised ligand	5 µM	98
COc1ncc2cc3ccccc3nc2c1C#N	cell-free assay	competition with immobilised ligand	5 µM	88
Cc1cnn2ncc(-c3ccnc(N(C)C)n3)c2c1	binding		1 µM	97
O=C(NCCCN1CCOCC1)c1ccc(Nc2ncc(Cl)c(-c3ccc(Cl)s3)n2)cc1	binding	competition with immobilised ligand	1 µM	89
CN(C(=O)c1ccccc1)c1cc(N(C)c2ccc3c(c2)CCc2ccc(C(=O)NCCN4CCOCC4)cc2C3=O)ccc1F	cell-free assay	competition with immobilised ligand	1 µM	100
O=C(NCC1CCOCC1)c1n[nH]cc1NC(=O)c1c(F)cccc1F	binding	competition with immobilised ligand	1 µM	100
CC1CCCN1c1nccc(-c2cnn3ncccc23)n1 (stereo not shown)	binding		1 µM	100
Cc1c(C(=O)O)cc(-c2ccc(C3CCNCC3)cc2)c2ccc(-c3ccc(C(F)(F)F)cc3)cc12	cell-free assay	competition with immobilised ligand	1 µM	100
CN(CCCC(F)(F)F)c1nccc(-c2cnn3ncccc23)n1	binding		1 µM	96
C[C@@H](c1ccc(-n2cnc3c(N)ncnc32)cc1)N1CCc2nn(C)c(Cc3ccccc3)c2C1=O	binding	competition with immobilised ligand	0.1 µM	97
